Test results: ChEMBL document CHEMBL6120993, “Cardenolides in Asclepias syriaca Seeds: Exploring the Legacy of Tadeus Reichstein” (J Nat Prod, 2025)

Assays:
[1] = Inhibition of porcine sodium/potassium-ATPase incubated for 20 mins by Spectrophotometric analysis; parameters: species or system Sus scrofa domesticus
Procedure, shortened: (§1)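 Enzyme was porcine cerebral cortex Na+/K+-ATPase or dissected Oncopeltus fasciatus neural tissue. Six-point 1/10 series (5 × 10⁻³ to 5 × 10⁻⁸ M, in 20% DMSO/H2O) was diluted 1:5 into Tris-buffered ATP, NaCl, KCl, MgCl2 and enzyme, then held 20 min at 37 °C with shaking. SDS stop; Taussky–Shorr phosphate read at 700 nm. KCl-free background contained 10 mM ouabain. Technical triplicates; ouabain reference; 4-parameter logistic mixed model gave IC50.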

[2] = Inhibition of seed bug sodium/potassium-ATPase incubated for 20 mins by Spectrophotometric analysis; parameters: species or system Oncopeltus fasciatus; procedure, shortened: as §1

Row | Structure (SMILES) | IC50 [1] | IC50 [2]
1 | C[C@@H]1C[C@@]2(N=CCS2)[C@]2(O)O[C@@H]3C[C@@]4(C)[C@@H](C[C@@H]5O[C@]56[C@@H]4[C@H](O)C(=O)[C@]4(C)[C@@H](C5=CC(=O)OC5)CC[C@]64O)C[C@H]3O[C@@H]2O1 | 0.9 µM | 220 µM
2 | C[C@H]1O[C@@H](O[C@H]2CC[C@@]3(C)[C@H](C2)C[C@@H]2O[C@]24[C@@H]3C[C@@H](O)[C@]2(C)[C@@H](C3=CC(=O)OC3)CC[C@@]24O)[C@H](O)[C@H](O)[C@@H]1O | 1.4 µM | 1080 µM
3 | C[C@@H]1C[C@@H](O[C@@H]2O[C@H](CO)[C@@H](O)[C@H](O)[C@H]2O)[C@]2(O)O[C@@H]3C[C@@]4(C)[C@@H](C[C@@H]5O[C@]56[C@@H]4[C@H](O)[C@H](O)[C@]4(C)[C@@H](C5=CC(=O)OC5)CC[C@@]46O)C[C@H]3O[C@@H]2O1 | 2.2 µM | 1960 µM
4 | C[C@@H]1O[C@@H](O[C@H]2C[C@@H](O)[C@]3(CO)[C@H]4[C@H](O)C[C@]5(C)[C@@H](C6=CC(=O)OC6)CC[C@]5(O)[C@@H]4CC[C@]3(O)C2)[C@H](O)[C@H](O)[C@H]1O [OUABAIN] | 0.7 µM | 2100 µM
5 | C[C@@H]1C[C@@H](O[C@@H]2O[C@H](CO)[C@@H](O)[C@H](O)[C@H]2O)[C@]2(O)O[C@@H]3C[C@@]4(C)[C@@H](C[C@@H]5O[C@]56[C@@H]4[C@H](O)C(=O)[C@]4(C)[C@@H](C5=CC(=O)OC5)CC[C@]64O)C[C@H]3O[C@@H]2O1 | 0.9 µM | 640 µM
6 | C[C@H]1O[C@@H](O[C@H]2CC[C@@]3(C)[C@H](C2)C[C@@H]2O[C@]24[C@@H]3C[C@@H](O)[C@]2(C)[C@@H](C3=CC(=O)OC3)CC[C@@]24O)[C@H](O)[C@H](O)[C@@H]1O[C@@H]1O[C@H](CO)[C@@H](O)[C@H](O)[C@H]1O | 1.4 µM | 1040 µM
7 | C[C@H]1O[C@@H](O[C@H]2CC[C@@]3(C)[C@H](C2)C[C@@H]2O[C@]24[C@@H]3CC[C@]2(C)[C@@H](C3=CC(=O)OC3)CC[C@]42O)[C@H](O)[C@H](O)[C@@H]1O[C@@H]1O[C@H](CO)[C@@H](O)[C@H](O)[C@H]1O | 1.1 µM | 830 µM
8 | C[C@H]1O[C@@H](O[C@H]2CC[C@@]3(C)[C@@H](CC[C@@H]4[C@@H]3C[C@@H](O)[C@]3(C)[C@@H](C5=CC(=O)OC5)CC[C@]43O)C2)[C@H](O)[C@H](O)[C@@H]1O[C@@H]1O[C@H](CO)[C@@H](O)[C@H](O)[C@H]1O | 1.1 µM | 220 µM
